Experimental data: ChEMBL document CHEMBL1121416, “Synthesis of potential inhibitors of hypoxanthine-guanine phosphoribosyltransferase for testing as antiprotozoal agents. 1. 7-Substituted 6-oxopurines” (J Med Chem, 1980)

Tests used:
Plasmodium berghei = test: Activity against Plasmodium berghei in mice (Mus musculus); format: functional, organism-based
Method in brief: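 Mice infected with P. berghei; survival time (life span) of treated mice was the read-out.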

[1] = biological target: T1, Hypoxanthine-guanine phosphoribosyltransferase (Homo sapiens) (UniProt P00492); test: Ability to inhibit hypoxanthine-guanine phosphoribosyltransferase in crude extracts of H.Ep.-2 cells.
T1 sequence (whole entry): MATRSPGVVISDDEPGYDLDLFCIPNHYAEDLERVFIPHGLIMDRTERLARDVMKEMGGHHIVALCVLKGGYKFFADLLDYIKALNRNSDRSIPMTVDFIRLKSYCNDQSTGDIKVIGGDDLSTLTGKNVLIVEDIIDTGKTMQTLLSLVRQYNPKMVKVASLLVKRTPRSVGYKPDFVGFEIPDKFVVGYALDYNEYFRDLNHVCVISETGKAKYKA
Also: test concentration or dose not given here.

| SMILES | Activity [1] | Activity (Plasmodium berghei) |
| --- | --- | --- |
| Nc1nc(O)c2c(ncn2CC(O)CNC(=O)c2cccc(S(=O)(=O)F)c2)n1 (stereo not drawn) | No inhibition | Not significant |
| Nc1cccc(Cn2cnc3ncnc(O)c32)c1 | No inhibition | Not significant |
| OCC(O)Cn1cnc2ncnc(O)c21 (stereo not drawn) | No inhibition | Not significant |
| CC(=O)OCC1OC([n+]2cn(CCO)c3c(O)nc(N)nc32)C(OC(C)=O)C1OC(C)=O (stereo not drawn) | No inhibition | Not significant |
| O=C(Nc1ccc(Cn2cnc3ncnc(O)c32)cc1)c1cccc(S(=O)(=O)F)c1 | No inhibition | Not significant |
| Nc1nc(O)c2c(ncn2CCNC(=O)c2ccc(S(=O)(=O)F)cc2)n1 | No inhibition | Not significant |
| Nc1nc(O)c2c(ncn2Cc2cccc(NC(=O)c3cccc(S(=O)(=O)F)c3)c2)n1 | No inhibition | Not significant |
| OCCn1cnc2ncnc(O)c21 | No inhibition | Not significant |
| NCCn1cnc2nc(N)nc(O)c21 | No inhibition | Not significant |
| Nc1nc(O)c2c(ncn2CCNC(=O)c2cccc(S(=O)(=O)F)c2)n1 | No inhibition | Not significant |
| Nc1ccc(Cn2cnc3ncnc(O)c32)cc1 | No inhibition | Not significant |
| O=[N+]([O-])c1cccc(Cn2cnc3ncnc(O)c32)c1 | No inhibition | Not significant |
| Nc1nc(O)c2c(ncn2Cc2cccc(NC(=O)c3ccc(S(=O)(=O)F)cc3)c2)n1 | No inhibition | Not significant |
| Nc1nc(O)c2c(n1)nc(Cl)n2CCCl | No inhibition | Not significant |
| CCOC(=O)/C=C/Cn1cnc2nc(N)nc(O)c21 | No inhibition | Not significant |
| Nc1nc2c(ncn2[C@@H]2O[C@H](CO)[C@@H](O)[C@H]2O)c(=O)[nH]1 | No inhibition | Not significant |
| Nc1nc(O)c2c(ncn2Cc2ccc(NC(=O)c3ccc(S(=O)(=O)F)cc3)cc2)n1 | No inhibition | Not significant |

| SMILES | Activity [1] | Activity (Plasmodium berghei) |
| --- | --- | --- |
| CC(=O)OC[C@H]1O[C@@H](N2C=NC3C(=O)N=C(N)N=C32)[C@H](OC(C)=O)[C@@H]1OC(C)=O (stereo partly drawn) | No inhibition | Not significant |
| O=C(CBr)Nc1ccc(Cn2cnc3ncnc(O)c32)cc1 | No inhibition | Not significant |
| O=[N+]([O-])c1ccc(Cn2cnc3ncnc(O)c32)cc1 | No inhibition | Not significant |
| Nc1nc(O)c2c(n1)[n+](C1O[C@H](CO)[C@@H](O)[C@H]1O)cn2CCO (stereo partly drawn) | No inhibition | Not significant |
| Nc1nc(O)c2c(ncn2CCNC(=O)CBr)n1 | No inhibition | Not significant |
| Nc1nc(O)c2c(ncn2Cc2ccc(NC(=O)c3cccc(S(=O)(=O)F)c3)cc2)n1 | No inhibition | Not significant |
| Nc1nc(O)c2c(ncn2CCCS(=O)(=O)O)n1 | No inhibition | Not significant |
| Nc1nc(O)c2c(ncn2CC(O)CNC(=O)c2ccc(S(=O)(=O)F)cc2)n1 (stereo not drawn) | No inhibition | Not significant |
| O=C(Nc1ccc(Cn2cnc3ncnc(O)c32)cc1)c1ccc(S(=O)(=O)F)cc1 | No inhibition | Not significant |
| [N-]=[N+]=NCCn1cnc2nc(N)nc(O)c21 | No inhibition | Not significant |
| Oc1ncnc2ncn(CC(O)CCl)c12 (stereo not drawn) | No inhibition | Not significant |
| Nc1nc(O)c2c(ncn2CC=O)n1 | No inhibition | Not significant |
| Nc1nc(O)c2c(ncn2CCO)n1 | No inhibition | Not significant |
| Nc1nc(O)c2c(ncn2CCCl)n1 | No inhibition | Not significant |
| Nc1nc(O)c2c(ncn2Cc2cccc([N+](=O)[O-])c2)n1 | No inhibition | Not significant |
| O=C1c2ccccc2C(=O)N1CC(O)Cn1cnc2ncnc(O)c21 (stereo not drawn) | No inhibition | Not significant |

Second part, led by results:

| Activity [1] | SMILES | Activity (Plasmodium berghei) |
| --- | --- | --- |
| No inhibition | Nc1nc(O)c2c(ncn2Cc2cccc(NC(=O)c3ccc(Cl)cc3)c2)n1 | Not significant |
| No inhibition | Nc1nc(O)c2c(ncn2CC(O)CCl)n1 (stereo not drawn) | Not significant |
| No inhibition | Nc1nc(O)c2c(ncn2CC(O)CNC(=O)c2ccc(Cl)cc2)n1 (stereo not drawn) | Not significant |
| No inhibition | Nc1nc(O)c2c(ncn2CC(O)CO)n1 (stereo not drawn) | Not significant |
| No inhibition | Nc1ccc(Cn2cnc3nc(N)nc(O)c32)cc1 | Not significant |
| No inhibition | Nc1nc(O)c2c(ncn2CCNC(=O)c2ccc(Cl)cc2)n1 | Not significant |
| No inhibition | [N-]=[N+]=NCC(O)Cn1cnc2nc(N)nc(O)c21 (stereo not drawn) | Not significant |
| No inhibition | Nc1nc(O)c2c(ncn2Cc2ccc(NC(=O)CBr)cc2)n1 | Not significant |
| No inhibition | Nc1cccc(Cn2cnc3nc(N)nc(O)c32)c1 | Not significant |
| No inhibition | Nc1nc(O)c2c(ncn2Cc2ccc([N+](=O)[O-])cc2)n1 | Not significant |
| No inhibition | O=C(Nc1ccc(Cn2cnc3ncnc(O)c32)cc1)c1ccc(Cl)cc1 | Not significant |
| No inhibition | Nc1nc(O)c2c(ncn2Cc2ccc(NC(=O)c3ccc(Cl)cc3)cc2)n1 | Not significant |
| No inhibition | Nc1nc(O)c2c(ncn2CC(O)CNC(=O)CBr)n1 (stereo not drawn) | Not significant |
| No inhibition | Nc1nc(O)c2c(ncn2CC(O)CN2C(=O)c3ccccc3C2=O)n1 (stereo not drawn) | Not significant |
| No inhibition | NCC(O)Cn1cnc2nc(N)nc(O)c21 (stereo not drawn) | Not significant |
| No inhibition | Nc1nc(O)c2c(ncn2Cc2cccc(NC(=O)CBr)c2)n1 | Not significant |
